Hits are enriched below; roughly 1.5% of the tested compounds scored in any of these assays.
ERp5 inh – inhibitors of human ERp5; ERp5 insulin aggregation, absorbance 650 nm, 90 min; inhibition, % at 9.99 µM; 350,000 compounds, 0.05% hits; AID 651711;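 active means mean replicate inhibition above about 25%, with every replicate also reaching it, limit read from the data, passing the limit was not always enough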
S100A4 inh HTS – blocks human S100A4 binding to myosin IIA peptide. S100A4/TAMRA-MyoIIA peptide fluorescence polarization. inhibition, % at 10.7 µM. 360,000 compounds, 0.14% hits. AID 652163;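 active means mean inhibition of at least 70% across replicates, with every replicate also reaching that level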
Target sequence (P26447 whole entry, looked up): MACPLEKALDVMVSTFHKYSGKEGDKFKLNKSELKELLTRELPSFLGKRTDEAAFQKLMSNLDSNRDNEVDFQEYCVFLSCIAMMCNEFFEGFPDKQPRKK
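Material: S100A4 monomer (human). Medium: Calcium-containing HEPES buffer, pH 7.2. Probe or stimulus: labelled myosin peptide probe, 5 nM. Compound dosing: one concentration per compound. Timing: polarization read 5 min after assay mix addition, stable 5–60 min. Benchmarks: DMSO as neutral control, TFP as positive control.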
SIRT5 block – inhibitors of human sirtuin-5 desuccinylase | Q9NXA8 | Purified SirT5, succinyl-peptide AMC, trypsin-coupled fluorescence | 330,000 compounds, 1.1% hits | inhibition, % at 15 µM | AID 652115; in the data active means inhibition above about 15%
PDI turbidity – inhibitors of human protein disulfide isomerase | P07237 | PDI insulin aggregation turbidity, A650, 90 min | inhibition, % at 10 µM | 350,000 compounds, 0.052% hits | AID 588391;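 active means mean inhibition across replicates of 30% or more, whatever share of single replicates reach that level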
Target sequence (P07237 whole entry, looked up): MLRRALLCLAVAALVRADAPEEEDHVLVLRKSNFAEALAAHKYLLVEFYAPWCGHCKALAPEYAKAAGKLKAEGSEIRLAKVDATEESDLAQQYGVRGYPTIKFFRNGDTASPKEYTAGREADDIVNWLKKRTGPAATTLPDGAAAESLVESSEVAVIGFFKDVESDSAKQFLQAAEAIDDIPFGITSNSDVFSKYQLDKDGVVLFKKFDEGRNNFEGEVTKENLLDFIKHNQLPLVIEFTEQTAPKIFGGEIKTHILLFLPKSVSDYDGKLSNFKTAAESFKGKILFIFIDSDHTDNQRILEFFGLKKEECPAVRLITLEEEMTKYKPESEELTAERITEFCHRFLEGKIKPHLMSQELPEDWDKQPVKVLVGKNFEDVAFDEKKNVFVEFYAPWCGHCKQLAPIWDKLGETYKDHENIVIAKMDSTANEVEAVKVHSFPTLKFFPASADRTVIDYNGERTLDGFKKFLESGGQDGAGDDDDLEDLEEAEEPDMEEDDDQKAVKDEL
GSIS activator – primary screen for activators of insulin secretion dependent on glucose, INS-1E cells, GLuc reporter luminescence | 370,000 compounds, 0.61% hits | activation, % at 16.6 µM | INS-1E GLuc reporter insulin secretion, 2-3 h | AID 743287;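 active means lowest replicate activation of at least 40%, so every replicate reaches that level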
Hits are given with their value; – = inactive; · = no result given.

SMILES	ERp5 inh	S100A4 inh HTS	SIRT5 block	PDI turbidity	GSIS activator
N#C[C@@H]1[C@H](c2ccccc2C2=CCCCC2)[C@H](CO)N1S(=O)(=O)c1cccc(F)c1	–	–	–	·	–
Cc1ccc(CN2CCC[C@]3(N[C@H](c4ccc(C)cc4)[C@@H]4C(=O)N(C)C(=O)[C@@H]43)C2=O)cc1	–	–	–	–	·
O=C1C=C(O)c2cccc(O)c2C1=O	–	–	·	·	·
CCCC#Cc1cnc2c(c1)C(=O)N([C@@H](C)CO)C[C@H](C)[C@@H](CN(C)C(=O)Nc1c(C)noc1C)O2	–	–	–	·	–
C[C@H](CO)N1C[C@H](C)[C@H](CN(C)C(=O)Nc2ccccc2C(F)(F)F)OCc2cnnn2CCCC1=O	–	–	16	·	–
OC(c1ccccc1)(c1ccccc1)C1CCN(CCCOc2ccc3c(c2)CCCC3)CC1	–	–	–	·	762
CC(C(=O)Nc1ccc(C(=O)O)c(O)c1)N1C(=O)/C(=C\c2ccco2)SC1=S (stereo not drawn)	·	·	·	–	·
C[C@@H](O)C#Cc1ccc2c(c1)O[C@H](CN(C)Cc1ccccc1)[C@@H](C)CN([C@@H](C)CO)S2(=O)=O	–	–	–	·	–
COc1ccc(N2CCN(c3ccc(NC(=O)C4CCCCC4)cc3C#N)CC2)cc1	·	·	·	–	51
Cc1noc(C)c1S(=O)(=O)Nc1ccc2c(c1)C(=O)N([C@H](C)CO)C[C@H](C)[C@@H](CN(C)Cc1ccc(Cl)c(Cl)c1)OCCCC[C@H](C)O2	–	–	15	·	–
Cc1ccc2[nH]c(=O)c(CN(CC3CCCO3)C(=O)c3cccs3)cc2c1 (stereo not drawn)	–	–	–	–	156
CCN1CCN(C(c2cccs2)C(C)NC(=S)Nc2cc(C)ccc2C)CC1 (stereo not drawn)	–	–	16	–	–
COc1ccccc1N(CC(=O)Nc1ccccc1C(=O)NC(C)C)S(C)(=O)=O	–	–	–	–	–
O=C(CCS(=O)(=O)Cc1ccccc1F)NCCc1ccc(Cl)cc1	–	–	17	–	–
COc1ccc(-c2cnc3c(c2)C(=O)N([C@@H](C)CO)C[C@H](C)[C@H](CN(C)S(=O)(=O)c2ccc(OC)cc2)O3)cc1	·	·	·	·	–
C[C@H](CO)N1C[C@H](C)[C@@H](CN(C)C(=O)NC2CCCCC2)Oc2cc(C#Cc3ccc(F)cc3)ccc2S1(=O)=O	–	–	18	·	–
Cc1ccc(Nc2ccc(C(=O)O)cc2[N+](=O)[O-])cc1	–	–	–	–	–
CCCNC(=O)N1CC2(CN(S(=O)(=O)c3ccc(OC)cc3)C2)c2c(n(C)c3cc(OC)ccc23)[C@H]1CO	–	–	16	·	–
O=C(O)CC/C(=C\c1ccc(N2CCCC2)c([N+](=O)[O-])c1)c1nc2ccccc2s1	–	–	–	–	–
CC(=O)NCc1ccc(C(=O)CCl)cc1	–	–	–	–	–
C[C@@H]1CN([C@H](C)CO)C(=O)c2cccc(NS(=O)(=O)c3ccccc3)c2O[C@H]1CN(C)C(=O)Nc1ccc(C(F)(F)F)cc1	–	–	–	·	–
O=c1cc(O)c2sc3nc4c(c(C(F)(F)F)c3c2[nH]1)CCCCC4	–	–	17	–	–
CCOC(=O)C1C(=O)C=C(c2cccs2)CC1c1ccccc1C (stereo not drawn)	·	·	·	–	49
COC(=O)[C@]1(Cc2ccccc2)N[C@H](CN(C)C(=O)Nc2ccc(C)cc2)[C@@H]2C(=O)N(C)C(=O)[C@@H]21	–	–	–	–	65
CN1C(=O)c2cc(NC(=O)C3CC3)ccc2OC[C@@H]2O[C@@H](CC(=O)NCc3ccccc3F)CC[C@H]21	–	–	–	·	–
SMILES	ERp5 inh	S100A4 inh HTS	SIRT5 block	PDI turbidity	GSIS activator
O=C(C[C@H]1CC[C@@H]2[C@H](COC[C@H](O)CN2CCc2ccccc2)O1)NCc1ccc(F)cc1	–	–	–	·	–
ClC(Cl)(c1nnnn1-c1ccccc1)c1nnnn1-c1ccccc1	·	·	·	–	139
CCCOc1ccc(/C=N/NC(=O)C(C)Sc2ccccn2)cc1OCC (stereo not drawn)	·	·	·	–	–
OC(c1ccccc1)(c1ccccc1)C1CCN(CCCOc2cc(F)cc(F)c2)CC1	–	–	–	·	–
Cc1ccc(/C=C2\C(=N)N3N=C(CC(=O)N4CCCCC4)SC3=NC2=O)cc1	–	–	–	–	–
CCOc1ccc(C(=O)Nc2ccc(-c3nc4ccccc4[nH]3)cc2)cc1[N+](=O)[O-]	·	·	·	–	102
Cc1nc(Cc2ccccc2)sc1CC#N	–	–	–	–	42.3
CCOC(=O)C1=C(COC(=O)Cc2ccc(Br)cc2)NC(=O)NC1C (stereo not drawn)	–	–	–	–	–
C[C@@H]1CN([C@H](C)CO)C(=O)Cc2cc(NS(=O)(=O)c3ccccc3)ccc2O[C@@H]1CN(C)Cc1ccc(Cl)c(Cl)c1	–	–	–	·	–
O=C(c1ccncc1)N1C[C@@H]2[C@H](c3ccccc31)[C@H](CO)N2C(=O)CN1CCOCC1	–	–	–	·	–
Cc1noc(C)c1NC(=O)Nc1ccc2c(c1)C(=O)N([C@H](C)CO)C[C@H](C)[C@@H](CN(C)C(=O)Nc1ccc(C(F)(F)F)cc1)OCCCC[C@H](C)O2	–	–	21	·	–
Cc1noc(C)c1S(=O)(=O)Nc1ccc2c(c1)CC(=O)N([C@@H](C)CO)C[C@@H](C)[C@H](CN(C)Cc1ccc(C(=O)O)cc1)O2	–	–	–	·	–
Cc1ccc(S(=O)(=O)Nc2ccc3c(c2)C(=O)N([C@@H](C)CO)C[C@@H](C)[C@H](CN(C)Cc2ccccc2)OCCCC[C@H](C)O3)cc1	–	–	17	·	–
Cc1ccc(S(=O)(=O)Nc2ccc3c(c2)C(=O)N([C@H](C)CO)C[C@@H](C)[C@H](CN(C)CC2CC2)OCCCC[C@@H](C)O3)cc1	–	–	–	·	–
COc1ccc2c3c([nH]c2c1)[C@@H](CO)N(C(=O)Nc1ccc(F)cc1)CC31CCN(C(=O)Nc2ccccc2)CC1	·	·	·	·	–
Cn1c(/C(C#N)=C/c2ccc(O)cc2)nc2ccccc21	–	–	–	–	42
COc1ccc(S(=O)(=O)N(C)C[C@@H]2OCCCC[C@@H](C)Oc3ccc(NS(=O)(=O)c4ccc(Cl)cc4)cc3C(=O)N([C@@H](C)CO)C[C@H]2C)cc1	–	–	17	·	–
CCC(=O)N[C@H]1C=C[C@@H](CC(=O)NCCN2CCCCC2)O[C@@H]1CO	–	–	–	·	–
Cc1cc(NC(=O)c2ccc(F)cc2)no1	–	–	·	–	–

Screens (PubChem)
